ChEMBL document CHEMBL1137560, “Synthesis and monoamine oxidase inhibitory activity of new pyridazine-, pyrimidine- and 1,2,4-triazine-containing tricyclic derivatives” (J Med Chem, 2007)

Key:
[1] = biological target: T1, Amine oxidase [flavin-containing] B (Rattus norvegicus, UniProt P19643); test: Inhibition of MAOB in rat brain mitochondria
T1 sequence (P19643 whole entry): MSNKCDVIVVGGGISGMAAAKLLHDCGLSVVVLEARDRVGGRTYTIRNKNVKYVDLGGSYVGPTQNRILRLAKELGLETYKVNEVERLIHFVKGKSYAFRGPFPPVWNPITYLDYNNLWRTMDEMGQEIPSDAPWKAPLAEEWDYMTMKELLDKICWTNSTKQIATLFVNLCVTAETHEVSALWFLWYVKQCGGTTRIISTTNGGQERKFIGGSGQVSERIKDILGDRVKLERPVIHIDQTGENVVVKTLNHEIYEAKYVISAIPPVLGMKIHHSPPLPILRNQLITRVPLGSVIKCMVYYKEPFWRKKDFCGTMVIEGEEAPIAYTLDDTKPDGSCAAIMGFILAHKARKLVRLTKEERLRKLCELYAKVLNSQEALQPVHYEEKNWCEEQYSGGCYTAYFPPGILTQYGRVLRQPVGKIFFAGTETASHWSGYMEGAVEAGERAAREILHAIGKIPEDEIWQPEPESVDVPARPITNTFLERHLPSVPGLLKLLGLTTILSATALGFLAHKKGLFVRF
In short: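 MAO-B measured in rat brain mitochondrial suspension after 5 min preincubation with clorgyline. Incubations at pH 7.40 (isotonic phosphate/KCl) and 37 °C, 5% DMSO cosolvent. Kynuramine 60 µM (its KM); 4-hydroxyquinoline formation read continuously at 314 nm. Highest concentration 100 µM; IC50 derived by hyperbolic equation fit.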

[2] = biological target: T2, Amine oxidase [flavin-containing] A (Rattus norvegicus, UniProt P21396); test: Inhibition of MAOA in rat brain mitochondria
T2 sequence (P21396 whole entry): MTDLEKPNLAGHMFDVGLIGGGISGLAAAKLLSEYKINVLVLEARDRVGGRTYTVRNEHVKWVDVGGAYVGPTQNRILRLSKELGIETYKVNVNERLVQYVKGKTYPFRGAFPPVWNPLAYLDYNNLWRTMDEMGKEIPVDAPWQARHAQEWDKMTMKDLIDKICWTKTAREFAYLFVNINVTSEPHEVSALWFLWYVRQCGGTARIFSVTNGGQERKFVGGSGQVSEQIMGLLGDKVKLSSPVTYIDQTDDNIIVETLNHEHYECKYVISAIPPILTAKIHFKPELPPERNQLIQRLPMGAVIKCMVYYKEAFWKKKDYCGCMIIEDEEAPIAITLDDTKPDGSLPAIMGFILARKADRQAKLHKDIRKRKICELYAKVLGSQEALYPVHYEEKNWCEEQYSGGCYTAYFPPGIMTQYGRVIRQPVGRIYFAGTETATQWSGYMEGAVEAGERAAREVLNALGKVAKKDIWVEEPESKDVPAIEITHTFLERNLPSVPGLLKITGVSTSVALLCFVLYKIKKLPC
In short: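 Rat brain mitochondrial suspension, isotonic Na2HPO4/KH2PO4–KCl buffer, pH 7.40, 37 °C, with 5% DMSO cosolvent. Preincubated 5 min with selegiline to isolate MAO-A. Continuous spectrophotometric assay: 90 µM kynuramine (its KM) oxidized to 4-hydroxyquinoline, followed at 314 nm. Top concentration tested 100 µM; IC50 calculated from a hyperbolic equation.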

[3] = biological target: T2, Amine oxidase [flavin-containing] A; test: Inhibition of MAOA in rat brain mitochondria at 50 uM
[4] = biological target: T1, Amine oxidase [flavin-containing] B; test: Inhibition of MAOB in rat brain mitochondria at 10 uM
[5] = biological target: T2, Amine oxidase [flavin-containing] A; test: Inhibition of MAOA in rat brain mitochondria at 10 uM
[6] = biological target: T1, Amine oxidase [flavin-containing] B; test: Inhibition of MAOB in rat brain mitochondria at 25 uM
In short: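 Rat brain mitochondrial suspension, pre-treated 5 min with clorgyline to isolate MAO-B. Kynuramine substrate at 60 µM (its KM) in isotonic Na2HPO4/KH2PO4/KCl buffer, pH 7.40, 37 °C, with 5% DMSO cosolvent. 4-Hydroxyquinoline formation followed continuously at 314 nm. Percent inhibition taken at the compound's maximum solubility; means ± SEM of three experiments, each run in duplicate.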

[7] = biological target: T1, Amine oxidase [flavin-containing] B; test: Inhibition of MAOB in rat brain mitochondria at 20 uM
[8] = biological target: T1, Amine oxidase [flavin-containing] B; test: Inhibition of MAOB in rat brain mitochondria at 50 uM
[9] = biological target: T2, Amine oxidase [flavin-containing] A; test: Inhibition of MAOA in rat brain mitochondria at 1 uM
[10] = biological target: T1, Amine oxidase [flavin-containing] B; test: Inhibition of MAOB in rat brain mitochondria at 1 uM

| SMILES | IC50 [1] [µM] | IC50 [2] [µM] | inhibition at 10 µM [5] [%] | further results |
| --- | --- | --- | --- | --- |
| O=C1c2ccccc2-c2nnc(OCc3ccccc3)cc21 | 55 | > 100 | – | – |
| O=C1c2ccccc2-c2ncnc(-c3ccccc3)c21 | 34 | 21.6 | – | – |
| O=C1c2ccccc2-c2nn(-c3ccccc3)c(=O)cc21 | 38 | – | – | inhibition at 50 µM [3]: 46% |
| Cc1ncc2c(n1)C(=O)c1ccccc1-2 | 9.4 | 47.1 | – | – |
| O=C1c2ccccc2-c2nnc(COc3ccc(C(F)(F)F)cc3)cc21 | – | – | 0 | inhibition at 10 µM [4]: 48% |
| c1ccc(-c2ncc3c(n2)Cc2ccccc2-3)cc1 | 13 | 16.7 | – | – |
| O=C1c2ccccc2-c2nnc(COc3ccccc3)cc21 | 2.51 | – | 0 | – |
| O=C(c1ccccc1)c1cnncc1-c1ccc(Cl)cc1 | > 100 | 30.8 | – | – |
| c1ccc2c(c1)CCc1c-2[nH]c2ccccc12 | – | 12 | – | inhibition at 25 µM [6]: 38% |
| c1ccc(-c2ncc3c(n2)-c2ccccc2C3)cc1 | – | 18 | – | inhibition at 20 µM [7]: 37% |
| Nc1cccc(-c2nnc3c(n2)-c2ccccc2C3=O)c1 | – | – | 12 | inhibition at 10 µM [4]: 17% |
| O=C1c2ccccc2-c2nc(-c3cccc([N+](=O)[O-])c3)nnc21 | 0.08 | – | 23 | – |
| O=C1c2ccccc2-c2nnc(COc3ccc(F)cc3)cc21 | 1.9 | – | 12 | – |
| O=C1c2ccccc2-c2nc(-c3ccccc3)nnc21 | 6.31 | – | 21 | – |
| c1ccc2c(c1)nnc1c3ccccc3[nH]c21 | – | 29.7 | – | inhibition at 50 µM [8]: 29% |
| O=C1c2ccccc2-c2nnc(-c3cccc([N+](=O)[O-])c3)nc21 | 0.912 | – | 3 | – |
| O=C1c2ccccc2-c2cnc(-c3cccc([N+](=O)[O-])c3)nc21 | – | – | – | inhibition at 1 µM [9]: 5%; inhibition at 1 µM [10]: 12% |
